In ChEMBL document CHEMBL1147898, “Synthesis and preliminary pharmacological evaluation of the four stereoisomers of (2S)-2-(2'-phosphono-3'-phenylcyclopropyl)glycine, the first class of 3'-substituted trans C1'-2'-2-(2'-phosphonocyclopropyl)glycines” (Bioorg Med Chem, 2007) one finds EC50 and Ki data, which are given here for five molecules.

Bounds are passed on as bounds.

The target in experiment [1] is Metabotropic glutamate receptor 5 (Rattus norvegicus, UniProt P31424). The experiment is described as follows: Activity at rat recombinant mGluR5 expressed in CHO cells assessed as intracellular calcium concentration. The experiment is classed as functional, cell-based. For orientation: Calcium flux is commonly read through the fluorescence of an indicator in the cells.

Experiment [2] addresses Metabotropic glutamate receptor 2 (Homo sapiens, UniProt Q14416). The experiment is described as follows: Activity at human recombinant mGluR2 expressed in BHK cells assessed as stimulation of [35S]GTP-gamma-S binding. The experiment is classed as functional, cell-based. In general terms: Binding of GTPγS marks nucleotide exchange on a G protein.
Experiment [3] has as its target Metabotropic glutamate receptor 6 (Rattus norvegicus, UniProt P35349). The experiment is described as follows: Activity at rat recombinant mGluR6 expressed in CHO cells assessed as cAMP production. The experiment is classed as functional, cell-based. The gist of the method: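 rmGluR6 expressed in CHO cells. Potency was measured from cAMP formation, reported as EC50. Means ± SEM of at least three independent experiments, each in triplicate.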
(Changes in cAMP serve as a functional read-out for many G protein-coupled receptors.)

The target in experiment [4] is Metabotropic glutamate receptor 8 (Rattus norvegicus, UniProt P70579). The experiment is described as follows: Displacement of [3H]LY341495 from rat recombinant mGluR8 expressed in BHK cells by SPA assay. Format: cell-based. The gist of the method:
(§1)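 Scintillation proximity binding assay on membranes of BHK cells expressing rmGluR4 or rmGluR8. Radioligand was [3H]-L-AP4 for rmGluR4 and [3H]-LY341495 for rmGluR8. Values are means ± SEM of at least three independent experiments performed in triplicate.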

In experiment [5] the target is Metabotropic glutamate receptor 1 (Rattus norvegicus, UniProt P23385). The experiment is described as follows: Activity at rat recombinant mGluR1 expressed in CHO cells assessed as intracellular calcium concentration. Format: functional, cell-based.
Experiment [6] addresses T1, Metabotropic glutamate receptor 4 (Rattus norvegicus, UniProt P31423). The experiment is described as follows: Displacement of [3H]L-AP4 from rat recombinant mGluR4 expressed in BHK cells by SPA assay. Format: cell-based. The essentials:
as §1

For experiment [7], the target named is Metabotropic glutamate receptor 7 (Homo sapiens, UniProt Q14831). The experiment is described as follows: Activity at human recombinant mGluR7 expressed in BHK cells assessed as cAMP production. Format: functional, cell-based. The essentials:
(§2)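 Group III functional read-out: cAMP formation measured in BHK cells expressing hmGluR7 or rmGluR4. EC50 reported in µM as means ± SEM of at least three independent experiments, each performed in triplicate.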

The target in experiment [8] is T1, Metabotropic glutamate receptor 4. The experiment is described as follows: Agonist activity at rat recombinant mGluR4 expressed in BHK cells. Format: functional, cell-based. The essentials: as §2

The term EC50 denotes the concentration needed to bring the measured effect to its halfway point. What is called Ki is the equilibrium dissociation constant of an inhibitor or competing ligand from its target.

Metabotropic glutamate receptor 8, sequence (P70579 whole entry): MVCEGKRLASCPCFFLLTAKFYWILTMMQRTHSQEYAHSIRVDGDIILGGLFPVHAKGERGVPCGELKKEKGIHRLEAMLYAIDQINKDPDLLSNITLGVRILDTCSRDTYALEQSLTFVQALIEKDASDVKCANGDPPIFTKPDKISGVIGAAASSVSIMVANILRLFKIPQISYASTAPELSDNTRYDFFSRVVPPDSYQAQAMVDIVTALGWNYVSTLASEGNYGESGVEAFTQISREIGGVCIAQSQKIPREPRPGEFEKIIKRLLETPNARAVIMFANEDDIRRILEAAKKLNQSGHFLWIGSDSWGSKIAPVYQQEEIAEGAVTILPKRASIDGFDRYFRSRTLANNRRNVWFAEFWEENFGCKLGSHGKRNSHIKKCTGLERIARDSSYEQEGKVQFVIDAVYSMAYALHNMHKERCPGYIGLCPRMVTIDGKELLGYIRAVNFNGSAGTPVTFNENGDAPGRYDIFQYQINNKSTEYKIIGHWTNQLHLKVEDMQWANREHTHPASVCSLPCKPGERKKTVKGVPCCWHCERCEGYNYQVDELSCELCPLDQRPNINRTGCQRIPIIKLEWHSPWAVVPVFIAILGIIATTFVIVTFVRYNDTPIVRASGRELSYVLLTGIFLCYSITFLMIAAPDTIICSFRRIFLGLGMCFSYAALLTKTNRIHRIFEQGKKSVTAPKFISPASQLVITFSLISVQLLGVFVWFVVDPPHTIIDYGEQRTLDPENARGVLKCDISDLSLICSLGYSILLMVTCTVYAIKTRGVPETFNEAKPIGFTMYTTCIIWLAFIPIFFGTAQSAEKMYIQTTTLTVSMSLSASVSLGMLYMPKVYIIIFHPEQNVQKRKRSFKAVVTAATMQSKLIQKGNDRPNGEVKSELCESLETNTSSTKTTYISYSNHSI
Metabotropic glutamate receptor 6, sequence (P35349 whole entry): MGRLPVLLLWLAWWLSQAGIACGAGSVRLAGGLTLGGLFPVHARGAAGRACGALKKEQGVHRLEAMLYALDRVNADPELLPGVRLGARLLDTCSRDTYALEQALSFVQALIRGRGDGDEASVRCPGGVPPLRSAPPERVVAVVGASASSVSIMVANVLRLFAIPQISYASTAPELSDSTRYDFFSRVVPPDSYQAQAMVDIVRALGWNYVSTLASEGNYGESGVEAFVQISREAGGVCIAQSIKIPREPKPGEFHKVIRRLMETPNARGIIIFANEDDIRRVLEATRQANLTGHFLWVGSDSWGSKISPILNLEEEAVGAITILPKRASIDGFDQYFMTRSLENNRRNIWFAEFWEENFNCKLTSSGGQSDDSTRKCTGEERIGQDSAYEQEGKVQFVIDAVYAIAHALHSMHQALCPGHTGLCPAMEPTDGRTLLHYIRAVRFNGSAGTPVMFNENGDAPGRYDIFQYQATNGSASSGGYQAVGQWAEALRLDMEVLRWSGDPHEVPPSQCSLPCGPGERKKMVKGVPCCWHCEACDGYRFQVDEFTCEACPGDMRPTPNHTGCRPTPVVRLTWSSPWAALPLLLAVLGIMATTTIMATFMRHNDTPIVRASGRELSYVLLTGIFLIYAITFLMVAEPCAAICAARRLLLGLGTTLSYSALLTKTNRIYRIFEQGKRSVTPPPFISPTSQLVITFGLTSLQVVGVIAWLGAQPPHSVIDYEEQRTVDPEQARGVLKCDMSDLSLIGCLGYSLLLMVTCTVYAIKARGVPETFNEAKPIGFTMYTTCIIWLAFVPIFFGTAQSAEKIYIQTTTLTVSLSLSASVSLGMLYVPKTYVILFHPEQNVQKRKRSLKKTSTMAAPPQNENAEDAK
T1 sequence (P31423 whole entry): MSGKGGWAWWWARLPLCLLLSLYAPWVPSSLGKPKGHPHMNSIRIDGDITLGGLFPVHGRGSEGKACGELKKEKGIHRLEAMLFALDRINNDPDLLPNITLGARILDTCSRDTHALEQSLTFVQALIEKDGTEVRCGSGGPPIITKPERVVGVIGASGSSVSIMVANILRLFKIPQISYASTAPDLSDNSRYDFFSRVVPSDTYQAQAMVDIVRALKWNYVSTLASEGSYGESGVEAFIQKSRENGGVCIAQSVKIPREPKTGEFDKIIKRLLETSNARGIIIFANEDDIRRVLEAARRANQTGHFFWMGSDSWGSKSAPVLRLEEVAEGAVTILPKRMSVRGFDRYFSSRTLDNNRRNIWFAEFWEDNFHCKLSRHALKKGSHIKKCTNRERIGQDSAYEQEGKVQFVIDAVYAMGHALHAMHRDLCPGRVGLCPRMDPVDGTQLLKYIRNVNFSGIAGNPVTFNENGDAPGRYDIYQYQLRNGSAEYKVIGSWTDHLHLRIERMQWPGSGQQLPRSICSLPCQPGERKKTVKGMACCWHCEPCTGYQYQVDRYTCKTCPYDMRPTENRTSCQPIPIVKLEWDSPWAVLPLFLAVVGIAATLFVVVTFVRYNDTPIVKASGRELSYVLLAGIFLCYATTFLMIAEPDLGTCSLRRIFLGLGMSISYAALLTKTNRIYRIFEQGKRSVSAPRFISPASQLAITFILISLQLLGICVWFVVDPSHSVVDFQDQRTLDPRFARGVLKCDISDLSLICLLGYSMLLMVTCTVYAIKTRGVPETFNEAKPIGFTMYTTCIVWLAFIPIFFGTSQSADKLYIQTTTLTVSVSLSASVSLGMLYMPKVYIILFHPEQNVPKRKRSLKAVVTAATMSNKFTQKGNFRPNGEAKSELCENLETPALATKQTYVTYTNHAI
Metabotropic glutamate receptor 2, sequence (Q14416 whole entry): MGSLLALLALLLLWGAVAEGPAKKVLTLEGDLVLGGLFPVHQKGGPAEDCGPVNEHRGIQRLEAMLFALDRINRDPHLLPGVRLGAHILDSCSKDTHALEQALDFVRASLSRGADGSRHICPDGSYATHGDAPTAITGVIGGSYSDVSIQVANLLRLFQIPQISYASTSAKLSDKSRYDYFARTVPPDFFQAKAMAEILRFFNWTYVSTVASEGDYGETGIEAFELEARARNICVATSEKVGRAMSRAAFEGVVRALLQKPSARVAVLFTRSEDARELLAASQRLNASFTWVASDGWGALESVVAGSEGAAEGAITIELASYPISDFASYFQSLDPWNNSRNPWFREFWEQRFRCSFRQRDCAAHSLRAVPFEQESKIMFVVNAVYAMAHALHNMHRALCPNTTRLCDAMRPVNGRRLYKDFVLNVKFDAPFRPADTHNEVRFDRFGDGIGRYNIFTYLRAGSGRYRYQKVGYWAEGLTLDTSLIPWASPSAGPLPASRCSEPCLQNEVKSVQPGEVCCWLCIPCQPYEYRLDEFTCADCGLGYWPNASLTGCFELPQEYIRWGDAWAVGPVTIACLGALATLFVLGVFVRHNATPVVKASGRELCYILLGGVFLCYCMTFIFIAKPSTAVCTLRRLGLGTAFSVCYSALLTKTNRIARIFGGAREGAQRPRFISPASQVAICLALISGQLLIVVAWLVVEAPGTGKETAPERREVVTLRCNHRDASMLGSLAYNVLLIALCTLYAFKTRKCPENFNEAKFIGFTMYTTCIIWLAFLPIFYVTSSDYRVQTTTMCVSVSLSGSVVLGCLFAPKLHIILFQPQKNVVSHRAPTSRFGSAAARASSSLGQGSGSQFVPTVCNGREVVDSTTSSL
Metabotropic glutamate receptor 7, sequence (Q14831 whole entry): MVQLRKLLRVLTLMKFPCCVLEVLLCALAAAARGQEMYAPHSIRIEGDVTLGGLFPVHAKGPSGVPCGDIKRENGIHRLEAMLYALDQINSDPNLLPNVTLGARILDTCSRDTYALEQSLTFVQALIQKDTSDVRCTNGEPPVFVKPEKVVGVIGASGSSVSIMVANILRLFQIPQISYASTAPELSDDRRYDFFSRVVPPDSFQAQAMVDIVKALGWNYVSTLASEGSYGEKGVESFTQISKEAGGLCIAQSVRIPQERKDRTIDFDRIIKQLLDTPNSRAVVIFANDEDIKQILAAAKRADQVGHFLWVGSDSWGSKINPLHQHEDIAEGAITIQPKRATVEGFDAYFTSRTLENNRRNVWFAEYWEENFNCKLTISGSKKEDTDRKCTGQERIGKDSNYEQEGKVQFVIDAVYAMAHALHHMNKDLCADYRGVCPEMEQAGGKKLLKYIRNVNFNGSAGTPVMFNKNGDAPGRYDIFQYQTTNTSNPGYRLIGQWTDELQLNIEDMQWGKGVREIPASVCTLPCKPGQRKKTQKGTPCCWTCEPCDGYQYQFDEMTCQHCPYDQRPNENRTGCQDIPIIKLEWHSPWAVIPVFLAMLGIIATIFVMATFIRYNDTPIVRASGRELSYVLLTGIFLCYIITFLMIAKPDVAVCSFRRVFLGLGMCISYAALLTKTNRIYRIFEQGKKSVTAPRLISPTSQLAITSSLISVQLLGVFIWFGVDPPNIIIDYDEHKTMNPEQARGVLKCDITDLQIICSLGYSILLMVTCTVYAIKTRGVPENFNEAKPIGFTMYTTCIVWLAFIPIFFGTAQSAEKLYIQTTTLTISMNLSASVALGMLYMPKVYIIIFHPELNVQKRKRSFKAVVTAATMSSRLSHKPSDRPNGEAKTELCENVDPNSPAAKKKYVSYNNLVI

For the molecule `NC(C(=O)O)[C@H]1[C@H](c2ccccc2)[C@@H]1P(=O)(O)O` (some centres not stated), the half-maximal effective concentration (EC50) was more than 1000 µM in experiment [1]; more than 1000 µM in experiment [2]; 51 µM in experiment [3]; more than 1000 µM in experiment [5]; more than 1000 µM in experiment [7]; 59 µM in experiment [8]. Besides, the Ki in experiment [4] is 130 µM; in experiment [6], 24 µM.

With `NC(C(=O)O)[C@H]1[C@@H](c2ccccc2)[C@@H]1P(=O)(O)O` (some centres not stated), the EC50 was more than 1000 µM in experiment [1], 320 µM in experiment [2] and more than 1000 µM in experiment [5]. Further, the values for the Ki in experiment [4] and in experiment [6] were 190 µM and 630 µM, respectively.

Regarding `NC(C(=O)O)[C@H]1C[C@@H]1P(=O)(O)O` (some centres not stated), the EC50 in experiment [1] was more than 1000 µM; in experiment [2] it was more than 1000 µM; in experiment [3], 13 µM; in experiment [5], more than 1000 µM; in experiment [7], 700 µM; in experiment [8] it was 9.4 µM. The Ki in experiment [4] was 63 µM; in experiment [6], 7.4 µM.

In the case of `NC(C(=O)O)[C@@H]1[C@@H](c2ccccc2)[C@H]1P(=O)(O)O` (some centres not stated), the EC50 in experiment [1], in experiment [2], in experiment [3], in experiment [5] and in experiment [7] was more than 1000 µM in each case. For the same molecule, in experiment [6], the Ki was more than 1000 µM.

For `NC(C(=O)O)[C@@H]1[C@H](c2ccccc2)[C@H]1P(=O)(O)O` (some centres not stated), the EC50 in experiment [1], in experiment [2], in experiment [5] and in experiment [8] was more than 1000 µM in each case. Besides, the Ki in experiment [6] is more than 1000 µM.
